Experimental data: ChEMBL document CHEMBL1821567, “Synthesis and glycosidase inhibitory profiles of functionalised morpholines and oxazepanes” (Bioorg Med Chem, 2011)
pIC50, pKi: −log10 of the molar value. Calls of active or inactive are those of the source. The calls are words filed in the database; no cut-off is given here.

What was measured:
[1] = target: T1, Beta-galactosidase/Glucosylceramidase (Bos taurus, UniProt Q58D55+Q2KHZ8); assay: Inhibition of bovine liver beta-glucosidase/beta-galatosidase
T1 sequence (Q58D55 whole entry): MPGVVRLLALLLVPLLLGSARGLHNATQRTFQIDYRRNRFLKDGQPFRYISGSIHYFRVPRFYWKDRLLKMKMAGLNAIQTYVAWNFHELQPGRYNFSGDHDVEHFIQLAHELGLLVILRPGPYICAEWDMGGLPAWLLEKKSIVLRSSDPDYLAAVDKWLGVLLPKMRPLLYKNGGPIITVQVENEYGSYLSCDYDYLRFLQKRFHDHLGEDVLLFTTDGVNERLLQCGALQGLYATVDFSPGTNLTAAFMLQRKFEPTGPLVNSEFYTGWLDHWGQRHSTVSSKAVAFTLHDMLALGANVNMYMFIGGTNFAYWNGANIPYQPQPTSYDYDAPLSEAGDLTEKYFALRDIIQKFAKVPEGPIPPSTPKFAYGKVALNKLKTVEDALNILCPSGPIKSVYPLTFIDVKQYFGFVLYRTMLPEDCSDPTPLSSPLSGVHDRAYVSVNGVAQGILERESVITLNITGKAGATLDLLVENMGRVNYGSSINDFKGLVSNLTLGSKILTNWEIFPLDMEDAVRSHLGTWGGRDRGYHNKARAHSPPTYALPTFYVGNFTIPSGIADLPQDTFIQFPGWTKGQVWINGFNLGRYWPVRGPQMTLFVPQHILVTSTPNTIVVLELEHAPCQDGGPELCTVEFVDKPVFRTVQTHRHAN
T1 sequence (Q2KHZ8 whole entry): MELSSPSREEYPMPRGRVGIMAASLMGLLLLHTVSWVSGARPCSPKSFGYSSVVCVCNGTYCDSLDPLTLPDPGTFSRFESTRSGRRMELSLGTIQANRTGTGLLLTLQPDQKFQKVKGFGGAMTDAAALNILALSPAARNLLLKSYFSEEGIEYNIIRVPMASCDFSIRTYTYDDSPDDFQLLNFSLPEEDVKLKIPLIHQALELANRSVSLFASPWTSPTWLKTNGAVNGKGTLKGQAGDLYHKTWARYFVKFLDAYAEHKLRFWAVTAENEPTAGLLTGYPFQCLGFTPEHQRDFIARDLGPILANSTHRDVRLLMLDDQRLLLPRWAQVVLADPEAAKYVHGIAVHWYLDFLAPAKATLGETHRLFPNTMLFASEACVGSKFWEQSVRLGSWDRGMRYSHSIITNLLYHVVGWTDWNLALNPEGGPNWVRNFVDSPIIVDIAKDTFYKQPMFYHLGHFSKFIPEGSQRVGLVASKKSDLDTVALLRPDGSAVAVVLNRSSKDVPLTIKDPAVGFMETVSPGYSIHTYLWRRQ

[2] = target: T2, Lysosomal acid glucosylceramidase (Homo sapiens, UniProt P04062); assay: Uncompetitive inhibition of human beta-glucosidase by Michaelis-Menten kinetics analysis
T2 sequence (P04062 whole entry): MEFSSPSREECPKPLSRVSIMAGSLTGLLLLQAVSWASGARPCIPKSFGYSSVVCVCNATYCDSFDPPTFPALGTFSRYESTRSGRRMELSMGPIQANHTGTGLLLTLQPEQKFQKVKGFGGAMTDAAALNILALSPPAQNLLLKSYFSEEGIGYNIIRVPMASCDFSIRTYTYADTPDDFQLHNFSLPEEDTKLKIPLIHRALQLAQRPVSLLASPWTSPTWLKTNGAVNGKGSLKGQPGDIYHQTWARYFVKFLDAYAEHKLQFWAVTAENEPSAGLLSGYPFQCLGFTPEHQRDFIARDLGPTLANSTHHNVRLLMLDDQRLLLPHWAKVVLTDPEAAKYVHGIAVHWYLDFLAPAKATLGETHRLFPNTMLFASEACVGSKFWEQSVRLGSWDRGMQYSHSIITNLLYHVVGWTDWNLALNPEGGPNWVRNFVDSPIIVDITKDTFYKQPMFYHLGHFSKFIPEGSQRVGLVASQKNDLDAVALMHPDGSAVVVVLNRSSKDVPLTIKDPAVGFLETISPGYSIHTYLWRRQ

[3] = Inhibition of lysosomal alpha-glucosidase
[4] = Inhibition of lysosomal beta-glucosidase; details: concentration not given here
Summary of the method: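 Enzyme and test solution (or water for controls) were pre-incubated at 27 °C for 10–20 min. Substrate was then added and incubated at 27 °C for 10–20 min. The reaction was stopped with glycine solution and absorbance read at 405 nm. Wells were in triplicate with triplicate controls. Results are % inhibition at 1 mg/ml at optimal pH.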

[5] = Inhibition of lysosomal alpha-glucosidase
[6] = Inhibition of alpha-glucosidase
[7] = test system: Penicillium decumbens; assay: Inhibition of Penicillium decumbens naringinase at 1 mg/ml after 10 to 20 mins
Summary of the method: (§1)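 Enzyme was pre-incubated with test solution at 1 mg/ml, or dH2O for controls, for 10–20 min at 27 °C. Substrate was added and incubation continued for the same time at 27 °C. The reaction was stopped with glycine solution and read at 405 nm. Each sample and control ran in three wells at the enzyme's optimal pH. Values are % inhibition.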

[8] = test system: Prunus; assay: Inhibition of almond beta-D-glucosidase at 1 mg/ml after 10 to 20 mins; summary of the method: as §1
[9] = target: T3, Beta-galactosidase (Bos taurus, UniProt Q58D55); assay: Inhibition of bovine kidney beta-D-galactosidase after 10 to 20 mins
T3 sequence (Q58D55 whole entry): T1 sequence (Q58D55 whole entry)
Summary of the method: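 Bovine kidney β-D-galactosidase was pre-incubated with test solution, or dH2O for controls, for 10–20 min at 27 °C. Substrate was added for a further 10–20 min at 27 °C, then glycine solution, and absorbance at 405 nm. Wells were run in triplicate. Ki and inhibition mode came from Lineweaver–Burk double-reciprocal slopes.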

[10] = species on record: Bos taurus; assay: Inhibition of bovine kidney N-acetyl-beta-D-glucosaminidase at 1 mg/ml after 10 to 20 mins; summary of the method: as §1
[11] = target: Alpha-galactosidase (Coffea arabica) (UniProt Q42656); assay: Inhibition of green coffee beans alpha-D-galactosidase at 1 mg/ml after 10 to 20 mins; summary of the method: as §1
[12] = test system: Canavalia ensiformis; assay: Inhibition of jack bean alpha-D-mannosidase at 1 mg/ml after 10 to 20 mins; summary of the method: as §1
[13] = target: T4, Beta-galactosidase (Bos taurus) (UniProt Q58D55); assay: Inhibition of bovine kidney beta-D-galactosidase at 1 mg/ml after 10 to 20 mins; summary of the method: as §1
T4 sequence (whole entry): T1 sequence (Q58D55 whole entry)

[14] = test system: Cellulomonas fimi; assay: Inhibition of Cellulomonas fimi beta-D-mannosidase at 1 mg/ml after 10 to 20 mins; summary of the method: as §1
[15] = test system: Geobacillus stearothermophilus; assay: Inhibition of Bacillus stearothermophilus alpha-D-glucosidase at 1 mg/ml after 10 to 20 mins; summary of the method: as §1
[16] = test system: Saccharomyces cerevisiae; assay: Inhibition of Saccharomyces cerevisiae alpha-D-glucosidase at 1 mg/ml after 10 to 20 mins; summary of the method: as §1
[17] = test system: Oryza sativa; assay: Inhibition of rice alpha-D-glucosidase at 1 mg/ml after 10 to 20 mins; summary of the method: as §1

Alpha-galactosidase (Coffea arabica), sequence (Q42656 16-378 limits assumed): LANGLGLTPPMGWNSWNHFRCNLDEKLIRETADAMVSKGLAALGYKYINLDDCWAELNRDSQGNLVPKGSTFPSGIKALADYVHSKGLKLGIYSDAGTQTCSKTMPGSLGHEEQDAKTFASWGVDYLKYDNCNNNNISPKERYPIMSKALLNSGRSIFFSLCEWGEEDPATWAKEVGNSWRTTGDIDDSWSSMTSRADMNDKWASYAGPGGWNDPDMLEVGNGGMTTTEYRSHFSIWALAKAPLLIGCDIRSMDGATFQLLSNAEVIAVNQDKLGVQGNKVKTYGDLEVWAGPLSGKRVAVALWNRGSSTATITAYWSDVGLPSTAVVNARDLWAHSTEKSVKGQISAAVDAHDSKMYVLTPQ

O=C(Nc1ccccc1)N1[C@@H]2OC[C@]1(O)[C@@H](O)[C@H](O)[C@H]2O
Ki [1]: 30 µM

OCCN1CCOCC1
pKi [2]: 3.21

O[C@H]1[C@H](O)[C@@H](O)CN2CC[C@H](O)[C@H]12 [CASTANOSPERMINE]
pKi [3]: 7.00
inhibition [4]: 96%
pKi [5]: 7.00
inhibition ([5]; concentration not given here): 100%

O[C@@H]1[C@@H](O)[C@H](O)[C@@]2(O)CO[C@H]1N2
Ki [1]: 45 µM

OCCC(O)CN1CCOCC1 (stereo not drawn)
pKi [2]: 3.19

OC[C@H]1CNC[C@@H](O)[C@@H]1O
INH [6]: 86 µM

O[C@@H]1[C@@H](O)[C@H](O)[C@@]2(O)CO[C@H]1N2C(=S)Nc1ccccc1
Ki [1]: 2.5 µM

O=C(Nc1ccccc1)N1[C@@H]2OC[C@]1(O)[C@@H](O)[C@@H](O)[C@H]2O
Ki [1]: 68 µM

O[C@@H]1[C@H](O)[C@H](O)[C@@]2(O)CO[C@H]1N2C(=S)Nc1ccccc1
Ki [1]: 750 µM

CCCCN1C[C@@H](CO)O[C@H](OC)C1
inhibition [7]: 7%
inhibition [8]: inactive
pIC50 [9]: 4.15
inhibition [10]: 8%
inhibition [11]: inactive
inhibition [12]: inactive
inhibition [13]: 45%
inhibition [14]: inactive
inhibition [15]: inactive
inhibition [16]: inactive
inhibition [17]: inactive
